Data set [1] is described as follows: Cytotoxicity against GFP reporter gene expressing human HOG.R5 cells. It is filed as cell-based. In outline: (§1)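 Run in parallel with the anti-HIV assay: HOG.R5 GFP reporter cultures given identical concentrations of test material but no virus; cell viability monitored after 4 days by combined microscopic and fluorometric measurement; CC50 derived.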
In general terms: A reporter such as luciferase makes a cellular process visible.

The test system of data set [2] is Human immunodeficiency virus 1. Kind of data set: Antiviral activity against HIV1 3B in human HOG.R5 cells by GFP-based reporter gene assay. It is filed as functional, organism-based. The following applies: Human immunodeficiency virus 1, 3B. In outline:
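HOG.R5 GFP reporter cells in microtiter wells infected with HIV-1 IIIB (2.5 ng/mL p24) in presence of test material; GFP fluorescence read after 4 days to quantify infectivity; IC50 derived.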

The nature of data set [3]: Cytotoxicity against GFP reporter gene expressing human HOG.R5 cells at 10 ug/mL. It is filed as cell-based. To be noted: in the assay text read “20 ug/mL” for “10 ug/mL”. In short, it runs like this:
as §1

Data set [4] can be described thus: Cytotoxicity against GFP reporter gene expressing human HOG.R5 cells up to 20 ug/mL. It is filed as cell-based. In short, it runs like this: as §1

On to `C=C1CC[C@H](C(C)(C)O)/C=C/[C@@H](C)CCC1=O` [LITSEAGERMACRANE], for which the CC50 (commonly the concentration giving 50% cytotoxicity) in data set [1] was 63.4 µM. Further, inhibition in data set [2] was half-maximal at 27.5 µM (IC50).

Take `CC(=O)CC/C(=C/C1=C(C)CCC1=O)C(C)C` [LITSEACHROMOLAEVANE B]: the Activity result in data set [3] and in data set [4] was “Non-toxic” in each case. In addition, the IC50 (usually the concentration that inhibits the measured activity by half) in data set [2] is 120 µM.

For the compound `C=C1CC[C@@H](O)[C@]2(C)CC[C@H](C(C)C)[C@@H](O)[C@H]12`, the Activity result in data set [3] and in data set [4] was “Non-toxic” throughout. The compound also showed an IC50 in data set [2] of 73.1 µM.

For the origin of these results see ChEMBL document CHEMBL1159381, “New Sesquiterpenes from Litsea verticillata” (J Nat Prod, 2003).
